Reference: ChEMBL document CHEMBL4270578, “Synthesis and cytotoxic studies of novel 5-phenylisatin derivatives and their anti-migration and anti-angiogenic evaluation” (Eur J Med Chem, 2018)
Calls of active or inactive are those of the source. The rule behind the calls is not given here.

How the values were obtained:
[1] = test system: K562; experiment: Induction of apoptosis in human K562 cells assessed as necrotic cells at 300 nM after 6 hrs by Annexin V-FITC/propidium iodide staining-based flow cytometric analysis (reference value: 0%); type: functional
[2] = test system: K562; experiment: Induction of apoptosis in human K562 cells assessed as early apoptotic cells at 30 nM after 24 hrs by Annexin V-FITC/propidium iodide staining-based flow cytometric analysis (reference value: 1.9%); type: functional
[3] = test system: K562; experiment: Induction of apoptosis in human K562 cells assessed as viable cells at 30 nM after 12 hrs by Annexin V-FITC/propidium iodide staining-based flow cytometric analysis (reference value: 95.8%); type: functional; conditions: K562, 12 h, read-out: Activity
[4] = test system: K562; experiment: Induction of apoptosis in human K562 cells assessed as early apoptotic cells at 30 nM after 6 hrs by Annexin V-FITC/propidium iodide staining-based flow cytometric analysis (reference value: 1.9%); type: functional
[5] = test system: HepG2; experiment: Anti-migratory activity against human HepG2 cells after 24 hrs by DAPI staining-based transwell assay; type: functional, cell-based
In short: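 HepG2 cells in serum-free DMEM, 2 × 10^5 cells/well, placed in upper compartment of polycarbonate filter inserts; lower chamber DMEM + 10% FBS. Compound or DMSO added after 30 min; 24 h at 37 °C, 5% CO2. Filters methanol-fixed and DAPI-stained, non-migrated cells swabbed off. Migrated cells on the lower side counted in three random fields.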

[6] = test system: K562; experiment: Induction of apoptosis in human K562 cells assessed as late apoptotic cells at 300 nM after 48 hrs by Annexin V-FITC/propidium iodide staining-based flow cytometric analysis (reference value: 2.1%); type: functional
[7] = test system: K562; experiment: Induction of apoptosis in human K562 cells assessed as early apoptotic cells at 30 nM after 12 hrs by Annexin V-FITC/propidium iodide staining-based flow cytometric analysis (reference value: 1.9%); type: functional
[8] = test system: K562; experiment: Induction of apoptosis in human K562 cells assessed as late apoptotic cells at 30 nM after 12 hrs by Annexin V-FITC/propidium iodide staining-based flow cytometric analysis (reference value: 2.2%); type: functional
[9] = test system: K562; experiment: Induction of morphological changes in human K562 cells assessed as cell shrinkage at 30 nM after 24 hrs; type: functional, cell-based
In short: (§1)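 K562 cells kept in RPMI-1640 with 10% FBS, 2.05 mM glutamine and penicillin/streptomycin at 37 °C, 5% CO2. Exposed to 30 nM drug alongside DMSO-treated controls. Cell morphology examined by microscopy.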

[10] = test system: K562; experiment: Induction of apoptosis in human K562 cells assessed as early apoptotic cells at 30 nM after 48 hrs by Annexin V-FITC/propidium iodide staining-based flow cytometric analysis (reference value: 1.9%); type: functional
[11] = test system: K562; experiment: Induction of apoptosis in human K562 cells assessed as viable cells at 300 nM after 12 hrs by Annexin V-FITC/propidium iodide staining-based flow cytometric analysis (reference value: 95.6%); type: functional; conditions: K562, 12 h, read-out: Activity
[12] = test system: K562; experiment: Induction of apoptosis in human K562 cells assessed as necrotic cells at 300 nM after 48 hrs by Annexin V-FITC/propidium iodide staining-based flow cytometric analysis (reference value: 0%); type: functional
[13] = test system: K562; experiment: Induction of apoptosis in human K562 cells assessed as necrotic cells at 30 nM after 48 hrs by Annexin V-FITC/propidium iodide staining-based flow cytometric analysis (reference value: 0.1%); type: functional
[14] = test system: K562; experiment: Induction of apoptosis in human K562 cells assessed as necrotic cells at 30 nM after 24 hrs by Annexin V-FITC/propidium iodide staining-based flow cytometric analysis (reference value: 0.1%); type: functional
[15] = test system: K562; experiment: Induction of apoptosis in human K562 cells assessed as early apoptotic cells at 300 nM after 48 hrs by Annexin V-FITC/propidium iodide staining-based flow cytometric analysis (reference value: 2.2%); type: functional
[16] = test system: K562; experiment: Induction of apoptosis in human K562 cells assessed as late apoptotic cells at 300 nM after 12 hrs by Annexin V-FITC/propidium iodide staining-based flow cytometric analysis (reference value: 2.1%); type: functional
[17] = test system: K562; experiment: Induction of apoptosis in human K562 cells assessed as viable cells at 30 nM after 6 hrs by Annexin V-FITC/propidium iodide staining-based flow cytometric analysis (reference value: 95.8%); type: functional; conditions: K562, 6 h, read-out: Activity
[18] = test system: K562; experiment: Antiproliferative activity against human K562 cells after 48 hrs by MTT assay; type: functional, cell-based; conditions: K562, 48 h
In short: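 MTT assay on K562 cells (RPMI-1640, 10% FBS) plated at 5 × 10^4 cells/ml for 2 h, then exposed to 10–100,000 nM compound for 48 h. MTT (5 mg/mL stock) added for 4 h before absorbance read. Viability normalized to DMSO controls (100%); IC50 from nonlinear regression, three independent assays.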

[19] = test system: K562; experiment: Induction of apoptosis in human K562 cells assessed as necrotic cells at 30 nM after 12 hrs by Annexin V-FITC/propidium iodide staining-based flow cytometric analysis (reference value: 0.1%); type: functional
[20] = test system: K562; experiment: Induction of apoptosis in human K562 cells assessed as late apoptotic cells at 300 nM after 24 hrs by Annexin V-FITC/propidium iodide staining-based flow cytometric analysis (reference value: 2.1%); type: functional
[21] = test system: K562; experiment: Induction of apoptosis in human K562 cells assessed as late apoptotic cells at 30 nM after 6 hrs by Annexin V-FITC/propidium iodide staining-based flow cytometric analysis (reference value: 2.2%); type: functional
[22] = test system: K562; experiment: Induction of apoptosis in human K562 cells assessed as necrotic cells at 300 nM after 24 hrs by Annexin V-FITC/propidium iodide staining-based flow cytometric analysis (reference value: 0%); type: functional
[23] = test system: K562; experiment: Induction of apoptosis in human K562 cells assessed as late apoptotic cells at 30 nM after 48 hrs by Annexin V-FITC/propidium iodide staining-based flow cytometric analysis (reference value: 2.2%); type: functional
[24] = test system: K562; experiment: Induction of apoptosis in human K562 cells assessed as necrotic cells at 30 nM after 6 hrs by Annexin V-FITC/propidium iodide staining-based flow cytometric analysis (reference value: 0.1%); type: functional
[25] = test system: K562; experiment: Induction of apoptosis in human K562 cells assessed as viable cells at 300 nM after 24 hrs by Annexin V-FITC/propidium iodide staining-based flow cytometric analysis (reference value: 95.6%); type: functional; conditions: K562, 24 h, read-out: Activity
[26] = test system: HepG2; experiment: Antiproliferative activity against human HepG2 cells after 48 hrs by MTT assay; type: functional, cell-based; conditions: HepG2, 48 h
[27] = test system: HUVEC; experiment: Cytotoxicity against HUVEC after 48 hrs by MTT assay; type: cell-based; conditions: Homo sapiens
[28] = test system: K562; experiment: Induction of morphological changes in human K562 cells assessed as cell blebbing at 30 nM after 24 hrs; type: functional, cell-based; in short: as §1
[29] = test system: HepG2; experiment: Anti-migratory activity against human HepG2 cells at 10 nM after 48 hrs by wound-healing assay relative to control; type: functional
In short: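 HepG2 cells seeded at 2 × 10^5 cells/well in DMEM and grown 24 h. Monolayer scratched with a 10 μl pipette tip, then PBS-washed three times. Treated with DMSO or compound (10, 30, 100 nM) at 37 °C, 5% CO2, imaged by microscopy at 0–48 h. Migration distance measured; inhibition ratio calculated against DMSO control.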

COc1ccc(CN2C(=O)C(=O)c3cc(-c4ccc(OC)cc4)ccc32)cc1
Activity [1]: 0.2% | Activity [2]: 5.7% | viability at 0.03 µM [3]: 92.8% | Activity [4]: 2.1% | Activity [5]: Dose-dependent effect | Activity [6]: 10% | Activity [7]: 3.1% | Activity [8]: 4% | Activity [9]: Active | Activity [10]: 22.3% | viability at 0.3 µM [11]: 88.1% | Activity [12]: 0% | Activity [13]: 1% | Activity [14]: 0.4% | Activity [15]: 85.2% | Activity [16]: 5.9% | viability at 0.03 µM [17]: 94.4% | IC50 [18]: 30 nM | Activity [19]: 0% | Activity [20]: 4.7% | Activity [21]: 3.3% | Activity [22]: 0.2% | Activity [23]: 21.1% | Activity [24]: 0.1% | viability at 0.3 µM [25]: 82.6% | IC50 [26]: 50 nM | IC50 [27]: 920 nM | Activity [28]: Active | Activity [29]: 11.9%
